Measurements as given in ChEMBL document CHEMBL1124013, “Anticonvulsant activities of phenyl-substituted bicyclic 2,4-oxazolidinediones and monocyclic models. Comparison with binding to the neuronal voltage-dependent sodium channel” (J Med Chem, 1988).
Calls of active or inactive are those of the source. The calls are words filed in the database; no cut-off is given here.

Assays:
[1] = biological target: Sodium channel alpha subunits; brain (Types I, II, III) (Rattus norvegicus, UniProt P04775+P04774+P08104); assay: In vitro inhibition of [3H]-BTX-B binding to sodium channels in rat brain synapto-neurosomes; assay type: tissue-based
How it was run: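 Rat cerebral cortex synaptoneurosomes were prepared by glass-glass homogenization in choline chloride/HEPES/glucose/MgSO4/KCl buffer, then spun at 1000g for 15 min at 4 °C. Incubation was 40 min at 25 °C with 10 nM [3H]BTX-B, 50 µg/mL scorpion venom, about 980 µg protein and varying compound concentrations (final MeOH <1%). Bound label was collected by filtration and scintillation counting. Nonspecific binding was taken with 250 µM veratridine. IC50 is the concentration giving 50% inhibition of specific binding.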

Mus musculus [2] = assay: Anticonvulsant activity in mice, induced by subcutaneous administration of Metrazol for Phase-I screening; Active at 300 mg/kg; assay type: functional, organism-based; parameters: dose 300 mg/kg
How it was run: (§1)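 Phase I qualitative screen run by the NINCDS Anticonvulsant Drug Development Program. Mice (1-4 per group) received 30, 100 or 300 mg/kg ip as suspensions in 30% polyethylene glycol 400 unless otherwise noted. Testing was 30 min after dosing in the MES, subcutaneous Metrazol or rotorod toxicity model.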

[3] = Rotarod toxicity test for the compound in Phase-II screening was determined; assay type: organism-based; conditions: mouse, in vivo
Mus musculus [4] = assay: Anticonvulsant activity in mice(induced by maximal electroshock )after 0.5 hr of administration, for Phase-II screening; assay type: functional
How it was run: (§2)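 Phase II quantitative evaluation in mice by the NINCDS program. Dosing was ip as suspensions in 0.5% methylcellulose or 30% polyethylene glycol 400. ED50 (MES or subcutaneous Metrazol) or TD50 (rotorod) in mg/kg was derived with 95% confidence intervals, measured at the stated time after administration.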

Mus musculus [5] = assay: Rotarod toxicity test in Phase-I screening was determined; Inactive up to 300 mg/kg; assay type: organism-based; parameters: dose 300 mg/kg; conditions: in vivo; how it was run: as §1
Mus musculus [6] = assay: Anticonvulsant activity in mice, induced by maximal electroshock for Phase-I screening; Active at 300 mg/kg; assay type: functional, organism-based; parameters: dose 300 mg/kg; how it was run: as §1
Mus musculus [7] = assay: Anticonvulsant activity in mice, (induced by subcutaneous administration of Metrazol.) after 0.5 hr of administration, for Phase-II screening; assay type: functional; conditions: sc; how it was run: as §2
Mus musculus [8] = assay: Anticonvulsant activity in mice, (induced by subcutaneous administration of Metrazol.) after 0.25 hr of administration, for Phase-II screening; Inactive; assay type: functional, organism-based; how it was run: as §2
Mus musculus [9] = assay: Anticonvulsant activity in mice(induced by maximal electroshock )after 0.25 hr of administration, for Phase-II screening; assay type: functional; how it was run: as §2
Mus musculus [10] = assay: Anticonvulsant activity in mice, (induced by subcutaneous administration of Metrazol.) after 0.25 hr of administration, for Phase-II screening; assay type: functional; conditions: sc; how it was run: as §2
Mus musculus [11] = assay: Anticonvulsant activity in mice, induced by maximal electroshock for Phase-I screening; Active at 100 mg/kg; assay type: functional, organism-based; parameters: dose 100 mg/kg; how it was run: as §1
Mus musculus [12] = assay: Rotarod toxicity test in Phase-I screening was determined; Active at 300 mg/kg; assay type: organism-based; parameters: dose 300 mg/kg; conditions: in vivo; how it was run: as §1
Mus musculus [13] = assay: Anticonvulsant activity in mice, (induced by subcutaneous administration of Metrazol.) after 1 hr (tested for rotarod test only) of administration, for Phase-II screening; assay type: functional; conditions: sc
Mus musculus [14] = assay: Anticonvulsant activity in mice(induced by maximal electroshock )after 1 hr (tested for rotarod test only) of administration, for Phase-II screening; assay type: functional
Mus musculus [15] = assay: Anticonvulsant activity in mice (induced by maximal electroshock )after 0.5 hr of administration, for Phase-II screening; assay type: functional; how it was run: as §2
Mus musculus [16] = assay: Anticonvulsant activity in mice, induced by subcutaneous administration of Metrazol for Phase-I screening; Active at 30 mg/kg; assay type: functional, organism-based; parameters: dose 30 mg/kg; how it was run: as §1
Mus musculus [17] = assay: Rotarod toxicity test in Phase-I screening was determined; Active at 30 mg/kg; assay type: organism-based; parameters: dose 30 mg/kg; conditions: in vivo; how it was run: as §1
Mus musculus [18] = assay: Anticonvulsant activity in mice, induced by maximal electroshock for Phase-I screening; Inactive up to 300 mg/kg; assay type: functional, organism-based; parameters: dose 300 mg/kg
How it was run: (§3)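 NINCDS Anticonvulsant Drug Development Program qualitative phase I screen in mice (1-4 per dose) at 30, 100 and 300 mg/kg, given ip as suspensions in 30% PEG 400 (some in 0.5% methylcellulose). Challenge 30 min post-dose with maximal electroshock or subcutaneous Metrazol.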

Mus musculus [19] = assay: Anticonvulsant activity in mice, induced by subcutaneous administration of Metrazol for Phase-I screening; Active at 100 mg/kg; assay type: functional, organism-based; parameters: dose 100 mg/kg; how it was run: as §1
Mus musculus [20] = assay: Anticonvulsant activity in mice, induced by subcutaneous administration of Metrazol for Phase-I screening; Inactive up to 300 mg/kg; assay type: functional, organism-based; parameters: dose 300 mg/kg; how it was run: as §3
Mus musculus [21] = assay: Anticonvulsant activity in mice, (induced by subcutaneous administration of Metrazol.) after 2 hr of administration, for Phase-II screening; Inactive; assay type: functional, organism-based; how it was run: as §2
Mus musculus [22] = assay: Anticonvulsant activity in mice(induced by maximal electroshock )after 2 hr of administration, for Phase-II screening; assay type: functional; how it was run: as §2
Mus musculus [23] = assay: Anticonvulsant activity in mice, induced by maximal electroshock for Phase-I screening; active at 100 mg/kg; assay type: functional, organism-based; parameters: dose 100 mg/kg; how it was run: as §1
Mus musculus [24] = assay: Anticonvulsant activity in mice, induced by subcutaneous administration of Metrazol for Phase-I screening; active at 100 mg/kg; assay type: functional, organism-based; parameters: dose 100 mg/kg; how it was run: as §1
Mus musculus [25] = assay: Anticonvulsant activity in mice, (induced by subcutaneous administration of Metrazol) after 0.25 hr of administration, for Phase-II screening; assay type: functional; conditions: sc; how it was run: as §2
Mus musculus [26] = assay: Rotarod toxicity test in Phase-I screening was determined; active at 100 mg/kg; assay type: organism-based; parameters: dose 100 mg/kg; conditions: in vivo; how it was run: as §1
Mus musculus [27] = assay: Anticonvulsant activity in mice(induced by maximal electroshock) after 0.25 hr of administration, for Phase-II screening; assay type: functional; how it was run: as §2

Structure (SMILES) | IC50 [1] [µM] | scMet (Mus musculus [2]) | TD50 [3] [mg/kg] | ED50 (Mus musculus [7]) [mg/kg] | MES (Mus musculus [11]) | other results
CCOC(=O)N1CCCC(OC)(c2ccccc2)C1=O (stereo not given) | 590 | Active | > 300 | 124 |  | ED50 (Mus musculus [4]): 225 mg/kg; Rotorod (Mus musculus [5]): Not Active; MES (Mus musculus [6]): Active
NC(=O)N1c2ccccc2C=Cc2ccccc21 [CARBAMAZEPINE] | 131 |  |  |  |  | ED50 (Mus musculus [8]): inactive; ED50 (Mus musculus [9]): 9 mg/kg
O=C1NCCCCCC1(O)c1ccccc1 (stereo not given) | > 800 | Active | 199 |  | Active | ED50 (Mus musculus [10]): 108 mg/kg; Rotorod (Mus musculus [12]): Active; ED50 (Mus musculus [9]): 80 mg/kg
CN1C(=O)OC(C)(C)C1=O [TRIMETHADIONE] | > 1000 |  | 819 |  |  | ED50 (Mus musculus [13]): 300 mg/kg; ED50 (Mus musculus [14]): 627 mg/kg
CCC1(c2ccccc2)OC(=O)NC1=O (stereo not given) | > 800 |  | 164 | 39 |  | ED50 (Mus musculus [15]): 86 mg/kg; MES (Mus musculus [6]): Active; scMet (Mus musculus [16]): Active; Rotorod (Mus musculus [17]): Active
O=C1O[C@@]2(c3ccccc3)CCCCN1C2=O | 380 | Active |  |  |  | Rotorod (Mus musculus [5]): Not Active; MES (Mus musculus [18]): inactive
CCOC(=O)N1CCCCC(O)(c2ccccc2)C1=O (stereo not given) | 640 |  | 216 |  | Active | scMet (Mus musculus [19]): Active; Rotorod (Mus musculus [12]): Active; ED50 (Mus musculus [9]): 84 mg/kg
CN1CCCC(O)(c2ccccc2)C1=O (stereo not given) | > 800 | Active | ~350 | 128 | Active | ED50 (Mus musculus [4]): 84 mg/kg; Rotorod (Mus musculus [5]): Not Active
O=C1NCCCCC1(O)c1ccccc1 (stereo not given) | > 800 | Active | 210 |  | Active | ED50 (Mus musculus [10]): 74 mg/kg; Rotorod (Mus musculus [12]): Active; ED50 (Mus musculus [9]): 63 mg/kg
O=C1NCCCC1(O)c1ccccc1 (stereo not given) | > 800 |  |  |  |  | Rotorod (Mus musculus [5]): Not Active; scMet (Mus musculus [20]): inactive; MES (Mus musculus [18]): inactive
O=C1NC(=O)C(c2ccccc2)(c2ccccc2)N1 [PHENYTOIN] | 40 |  |  |  |  | ED50 (Mus musculus [21]): inactive; ED50 (Mus musculus [22]): 10 mg/kg
O=C1O[C@]2(c3ccccc3)CCCCCN1C2=O | 160 |  | 147 |  |  | MES (Mus musculus [23]): Active; scMet (Mus musculus [24]): Active; ED50 (Mus musculus [25]): 45 mg/kg; Rotorod (Mus musculus [26]): Active; ED50 (Mus musculus [27]): 66 mg/kg
COC1(c2ccccc2)CCCNC1=O (stereo not given) | > 800 | Active | 239 | 50 | Active | ED50 (Mus musculus [4]): 120 mg/kg; Rotorod (Mus musculus [12]): Active
CCC1(c2ccccc2)OC(=O)N(C)C1=O (stereo not given) | 500 |  | 504 | 45 |  | ED50 (Mus musculus [4]): 124 mg/kg; MES (Mus musculus [6]): Active; scMet (Mus musculus [16]): Active; Rotorod (Mus musculus [17]): Active
